Experiments:
[1] = system: Moloney murine leukemia virus; assay: Inhibition of Moloney murine leukemia virus reverse transcriptase using (ribocytidylic acid)n(deoxyguanylic acid)12-18 as template primer by liquid scintillation counting
Outline: (§1)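 30 μl mix of 50 mM Tris-HCl pH 8.3, 75 mM KCl, 10 mM DTT, 3 mM MgCl₂, 3 μg nuclease-free BSA, 0.5 μg template-primer, 2 mM dTTP or dGTP with 0.5 μCi matching [³H]-dNTP, and 5 units MMLV RT. Incubated 37° for 30 min, stopped with EDTA. Duplicate aliquots spotted on DE-81 paper, washed, and counted by liquid scintillation.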

[2] = system: Moloney murine leukemia virus; assay: Inhibition of Moloney murine leukemia virus reverse transcriptase using (riboadenylic acid)n(deoxythymidylic acid)12-18 as template primer by liquid scintillation counting; outline: as §1
[3] = Selectivity for Moloney murine leukemia virus reverse transcriptase over Escherichia coli DNA polymerase 1

O=c1c(O)c(-c2ccccc2)oc2ccccc12
ID50 [1]: > 420000 nM
ID50 [2]: > 420000 nM

O=C1CC(c2ccccc2)Oc2ccccc21 (stereo not drawn)
ID50 [1]: > 446000 nM
ID50 [2]: > 446000 nM

O=C1c2c(O)cc(O)cc2OC(c2ccc(O)c(O)c2)C1O (racemic)
ID50 [1]: 2460 nM
ID50 [2]: 2430 nM
fold change (FC) [3]: 10

O=c1c(O)c(-c2ccc(O)c(O)c2)oc2cc(O)cc(O)c12
ID50 [1]: 170 nM
ID50 [2]: 200 nM
fold change (FC) [3]: 10

O=c1c(O)c(-c2ccc(O)c(O)c2)oc2cc(O)ccc12
ID50 [1]: 240 nM
ID50 [2]: 280 nM

C[C@H]1O[C@@H](Oc2c(-c3cc(O)c(O)c(O)c3)oc3cc(O)cc(O)c3c2=O)[C@@H](O)[C@@H](O)[C@@H]1O
ID50 [1]: 9690 nM
ID50 [2]: 10000 nM

Oc1cc(O)c2c(c1)O[C@H](c1ccc(O)c(O)c1)[C@@H](O)C2
ID50 [1]: 2860 nM
ID50 [2]: 2750 nM

O=c1cc(-c2ccccc2)oc2cc(O)ccc12
ID50 [1]: > 420000 nM
ID50 [2]: > 420000 nM

Oc1cc(O)c2c(c1)O[C@H](c1ccc(O)c(O)c1)[C@H](O)C2
ID50 [1]: 2650 nM
ID50 [2]: 2580 nM

O=c1c(O)c(-c2ccc(O)cc2)oc2cc(O)cc(O)c12
ID50 [1]: 1290 nM
ID50 [2]: 1220 nM
fold change (FC) [3]: 10

COc1ccc([C@@H]2CC(=O)c3c(O)cc(O)cc3O2)cc1O
ID50 [1]: 22100 nM
ID50 [2]: 20900 nM

C[C@@H]1O[C@@H](OC[C@H]2O[C@@H](Oc3c(-c4ccc(O)c(O)c4)oc4cc(O)cc(O)c4c3=O)[C@H](O)[C@@H](O)[C@@H]2O)[C@H](O)[C@H](O)[C@H]1O
ID50 [1]: 7330 nM
ID50 [2]: 7270 nM

O=c1c(O)c(-c2cc(O)c(O)c(O)c2)oc2cc(O)cc(O)c12
ID50 [1]: 280 nM
ID50 [2]: 250 nM
fold change (FC) [3]: 10

O=c1c(O)c(-c2ccc(O)cc2O)oc2cc(O)cc(O)c12
ID50 [1]: 1010 nM
ID50 [2]: 1030 nM
fold change (FC) [3]: 10

Source: ChEMBL document CHEMBL1159005, “Inhibitory effects of flavonoids on Moloney murine leukemia virus reverse transcriptase activity” (J Nat Prod, 1992)
